Test results: EPA's CvTdb concentration-time database

Columns and labels:
Rat [1] = experiment: concentration in plasma after dosing; conditions: dosed: 2,4-Dichlorophenoxyacetic acid, 2.0 mg/kg, iv, Male, Sprague-Dawley
Rat [2] = experiment: concentration in plasma after dosing; conditions: dosed: 2-Hydroxy-4-methoxybenzophenone, 100 mg/kg, oral, Female, F344
Rat [3] = experiment: concentration in plasma after dosing; conditions: dosed: 2-Hydroxy-4-methoxybenzophenone, 500 mg/kg, oral, Female, F344
Rat [4] = experiment: concentration in plasma after dosing; conditions: dosed: 2-Hydroxy-4-methoxybenzophenone, 500 mg/kg, oral, Male, F344
Rat [5] = experiment: concentration in plasma after dosing; conditions: 6 h; dosed: 2-Hydroxy-4-methoxybenzophenone; 500 mg/kg; oral; Male; F344
Mouse [6] = experiment: concentration in plasma after dosing; conditions: 2 h; dosed: 2-Hydroxy-4-methoxybenzophenone; 50 mg/kg; iv; Female; B6C3F1
Mouse [7] = experiment: concentration in plasma after dosing; conditions: 0.25 h; dosed: 2-Hydroxy-4-methoxybenzophenone; 250 mg/kg; oral; Female; B6C3F1
Rat [8] = experiment: concentration in plasma after dosing; conditions: dosed: 2-Hydroxy-4-methoxybenzophenone, 100 mg/kg, oral, Female, F344; remark: listed apart in the source
Rat [9] = experiment: concentration in plasma after dosing; conditions: 0.25 h; dosed: 2-Hydroxy-4-methoxybenzophenone; 500 mg/kg; oral; Male; F344
human = experiment: amount in urine after dosing (umol)
In short: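 Points were largely digitised from plot screenshots with WebPlotDigitizer or otherwise copied from tables, and they remain in the units each source reported. They come from published in vivo toxicokinetic studies and two structured collections. Sampling and analytical methods follow each source and were often not reported.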

Rat [10] = experiment: concentration in plasma after dosing; conditions: dosed: Methyleugenol, 37 mg/kg, iv, Female, F344
Rat [11] = experiment: concentration in plasma after dosing; conditions: dosed: Methyleugenol, 37 mg/kg, iv, Female, F344; remark: listed apart in the source
Rat [12] = experiment: concentration in plasma after dosing; conditions: dosed: Methyleugenol, 37 mg/kg, oral, Male, F344/N
Rat [13] = experiment: concentration in liver after dosing; conditions: 48 h; dosed: Perfluorohexane-1-sulphonic acid – potassium salt; 16 mg/kg; oral; Female; Harlan Sprague Dawley
Rat [14] = experiment: concentration in plasma after dosing; conditions: 0.5 h; dosed: Primidone; 130 mg/kg; oral; Female; F344
Rat [15] = experiment: concentration in plasma after dosing; conditions: 2 min; dosed: Pyridine; 10 mg/kg; iv; Male; F344
Rat [16] = experiment: concentration in plasma after dosing; conditions: 1.5 h; dosed: alpha-Thujone; 50 mg/kg; oral; Female; Harlan Sprague Dawley
Rat [17] = experiment: concentration in brain after dosing; conditions: 10 min; dosed: alpha-Thujone; 50 mg/kg; oral; Female; Harlan Sprague Dawley
Rat [18] = experiment: concentration in plasma after dosing; conditions: 6 h; dosed: alpha-Thujone; 25 mg/kg; oral; Male; Harlan Sprague Dawley
Rat [19] = experiment: concentration in brain after dosing; conditions: 6 h; dosed: alpha-Thujone; 50 mg/kg; oral; Female; Harlan Sprague Dawley
Rat [20] = experiment: concentration in plasma after dosing; conditions: 2 min; dosed: alpha-Thujone; 50 mg/kg; oral; Female; Harlan Sprague Dawley
Rat [21] = experiment: concentration in brain after dosing; conditions: 0.5 h; dosed: alpha-Thujone; 25 mg/kg; oral; Male; Harlan Sprague Dawley

O=C(O)COc1ccc(Cl)cc1Cl [2,4-Dichlorophenoxyacetic acid]
Rat [1]
Conditions	concentration in plasma [ng/mL]
0.25 h	15300
0.5 h	6490
0.75 h	6000
2 h	1910
2.5 h	720
2.5 min	26200
3 h	282

O=C(c1ccccc1)c1ccc(O)cc1O [2,4-Dihydroxybenzophenone]
Conditions	concentration in plasma [ng/mL]
Rat [2], 3 h	59
Rat [2], 10 min	126
Rat [3], 10 h	150
Rat [3], 10 min	258
Rat [4], 0.5 h	162
Rat [4], 12 h	148
Rat [8], 3 h	67.4
Rat [8], 10 min	58.3

Conditions	concentration in plasma [ng/mL]
Mouse [6]	46.1
Mouse [7]	1050
Rat [5]	245
Rat [9]	103

CC(C)(O)CO [2-methyl-1,2-propanediol]
amount in urine, human, inhalation, duration: 4 hr
Conditions	dosed: ethyl tert-butyl ether	dosed: methyl tert-butyl ether
0 h, 4.5 ppm	0.545	1.1
0.1089 h, 38.7 ppm	–	7.53
0.1579 h, 40.6 ppm	3.98	–
5.975 h, 4.5 ppm	2.4	–
6 h, 40.6 ppm	14.9	–
6.195 h, 38.7 ppm	–	37
6.261 h, 4.5 ppm	–	3.42
11.95 h, 38.7 ppm	–	45.2
12 h, 40.6 ppm	24.1	–
12.1 h, 4.5 ppm	–	4.96
12.15 h, 4.5 ppm	2.89	–
18 h, 40.6 ppm	19.9	–
18.07 h, 4.5 ppm	3.11	–
18.16 h, 4.5 ppm	–	2.54
18.22 h, 38.7 ppm	–	35.6
23.96 h, 38.7 ppm	–	26
24 h, 4.5 ppm	–	3.2
24 h, 40.6 ppm	12.5	–
24.03 h, 4.5 ppm	2.35	–
29.89 h, 40.6 ppm	7.97	–
30.14 h, 38.7 ppm	–	28.1
30.16 h, 4.5 ppm	–	2.54
30.2 h, 4.5 ppm	1.53	–
35.98 h, 38.7 ppm	–	17.1
36 h, 4.5 ppm	–	1.32
36.11 h, 40.6 ppm	7.37	–
36.16 h, 4.5 ppm	1.04	–
42.11 h, 40.6 ppm	4.98	–
42.12 h, 4.5 ppm	0.655	–
42.15 h, 38.7 ppm	–	8.9
42.16 h, 4.5 ppm	–	0.662
48 h, 38.7 ppm	–	5.48
48.11 h, 40.6 ppm	3.19	–
48.3 h, 4.5 ppm	0.6	–
54.05 h, 40.6 ppm	2.39	–
54.07 h, 38.7 ppm	–	4.79
60.03 h, 38.7 ppm	–	3.42
60.16 h, 40.6 ppm	2.19	–
66.09 h, 38.7 ppm	–	3.42
66.11 h, 40.6 ppm	1.59	–
71.95 h, 38.7 ppm	–	1.37
72.05 h, 40.6 ppm	1.59	–

amount in urine, human, dosed: methyl tert-butyl ether, oral
Conditions	5 mg	15 mg
0 h	0.0411	–
5.848 h	–	2.13
6.268 h	0.795	–
12.12 h	1.23	3.38
17.99 h	–	2.7
18.39 h	1.15	–
24.17 h	–	1.82
24.44 h	0.658	–
30.03 h	–	1.82
30.29 h	0.616	–
36.11 h	–	1.02
36.35 h	0.384	–
41.98 h	–	0.46
42.2 h	0.233	–
48.05 h	–	0.462
48.26 h	0.123	–
53.91 h	–	0.224
54.42 h	0.123	–
59.78 h	–	0.146
60.27 h	0.0411	–
65.95 h	–	0.0276

C=CCc1ccc(OC)c(OC)c1 [Methyleugenol]
Conditions	concentration in plasma [ng/mL]
Rat [10], 0.5 h	1520
Rat [10], 0.75 h	768
Rat [11], 2 min	43100
Rat [11], 6 h	68
Rat [12], 1 h	59.2
Rat [12], 5 h	18.6

O=S(=O)([O-])C(F)(F)C(F)(F)C(F)(F)C(F)(F)C(F)(F)C(F)(F)F.[K+] [Perfluorohexane-1-sulphonic acid – potassium salt]
Conditions	concentration in liver [ng/g]
Rat [13]	14300

CCC1(c2ccccc2)C(=O)NCNC1=O [Primidone]
Conditions	concentration in plasma [ng/mL]
Rat [14]	35300

c1ccncc1 [Pyridine]
Conditions	concentration in plasma [ng/mL]
Rat [15]	10100

CC(C)[C@]12CC(=O)[C@H](C)[C@H]1C2 [alpha-Thujone]
Conditions	concentration in brain [ng/g]	concentration in plasma [ng/mL]
Rat [16]	–	323
Rat [17]	2340	–
Rat [18]	–	42.9
Rat [19]	165	–
Rat [20]	–	146
Rat [21]	359	–
